Screening results from PubChem.
Compounds with a hit are over-represented: about 0.99% of the library has one in this group of screens.
LYPLA1 counter – counter-screen for PME1 inhibitors: inhibitors of human LYPLA1; O75608; recombinant LYPLA1, FP-Rh probe fluorescence polarization; inhibition, % at 5.9 µM; actives 0.16% (n = 320,000); AID 2174;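 active = inhibition above the mean of all tested compounds plus 3 SD, set per campaign, cut at about 14% in these data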;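 note: inhibitors block serine hydrolase probe labeling of LYPLA1 so polarization falls; 0% = enzyme with DMSO and 100% = wells lacking LYPLA1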
Fam108B inh – blocks mouse Fam108B hydrolase in RBBP9 counter-screen. recombinant Fam108B, FP-Rh probe fluorescence polarization. inhibition, % at 9.51 µM. actives 0.33% (n = 300,000). AID 1947;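 active = inhibition above the screen mean inhibition plus 3 SD, computed separately per campaign, cut at about 18% in these data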;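 note: inhibitors lower polarization as less probe binds the enzyme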
PME-1 primary – PME-1 (human) inhibition; recombinant PME-1, FP-Rh probe fluorescence polarization; inhibition, % at 5.9 µM; actives 0.53% (n = 320,000); AID 2130;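 active = inhibition above the campaign mean of all compounds plus 3 SD, cut at about 26% in these data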;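 note: competitive labeling of PME-1 active site by serine hydrolase directed probe; 0% = PME-1 with DMSO and 100% = wells lacking PME-1 enzyme; inhibitors block probe labeling so polarization falls and inhibition rises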
Target sequence (Q9Y570 whole entry, looked up): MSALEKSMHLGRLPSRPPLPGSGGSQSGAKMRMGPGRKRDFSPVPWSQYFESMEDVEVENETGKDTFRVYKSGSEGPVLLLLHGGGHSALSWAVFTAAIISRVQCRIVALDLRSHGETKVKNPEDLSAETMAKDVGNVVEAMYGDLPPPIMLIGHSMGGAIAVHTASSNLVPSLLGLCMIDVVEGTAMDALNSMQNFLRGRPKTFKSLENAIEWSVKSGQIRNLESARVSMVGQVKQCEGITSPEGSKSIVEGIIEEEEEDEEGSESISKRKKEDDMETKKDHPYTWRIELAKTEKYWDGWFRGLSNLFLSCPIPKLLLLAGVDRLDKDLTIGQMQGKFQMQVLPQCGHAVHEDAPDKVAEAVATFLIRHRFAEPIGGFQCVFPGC
LYPLA2 counter – LYPLA2 (human) inhibition in PME1 counter-screen. recombinant LYPLA2, FP-Rh probe fluorescence polarization. actives 0.38% (n = 320,000). inhibition, % at 5.9 µM. O95372;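 active = inhibition above the screen-wide mean plus 3 SD, limit set per campaign, cut at about 26% in these data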;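 note: 0% = LYPLA2 with DMSO and 100% = wells lacking LYPLA2 enzyme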
Target sequence (O95372 whole entry, looked up): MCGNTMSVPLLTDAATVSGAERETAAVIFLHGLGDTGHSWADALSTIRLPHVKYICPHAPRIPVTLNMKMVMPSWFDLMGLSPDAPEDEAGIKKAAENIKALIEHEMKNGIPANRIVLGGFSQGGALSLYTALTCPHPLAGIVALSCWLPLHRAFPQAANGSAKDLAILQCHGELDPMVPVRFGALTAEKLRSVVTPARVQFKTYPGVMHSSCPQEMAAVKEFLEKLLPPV
RBBP9 inh – blocks human serine hydrolase RBBP9; O75884; recombinant RBBP9, FP-Rh probe fluorescence polarization; inhibition, % at 7.94 µM; actives 0.2% (n = 220,000); AID 1515;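 active = inhibition above the campaign mean of all tested compounds plus 3 SD, cut at about 14% in these data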;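 note: plate controls were DMSO wells with RBBP9 for no effect and wells lacking RBBP9 protein for full effect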
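Test system: recombinant human RBBP9; Timing: 30 min then 45 min, 25 °C; Detection: fluorescence polarization; Control set: RBBP9 with DMSO as uninhibited control, no-protein wells as full inhibition; Compound dosing: one concentration, 7.94 µM nominal, 0.794% DMSO; Probe or stimulus: FP-Rh activity-based probe, 375 nM before mixing.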
Fam108b inh conf – confirmation of mouse Fam108b serine hydrolase inhibitors; recombinant Fam108b, FP-Rh probe fluorescence polarization; actives 44% (n = 930); shares compounds with Fam108B inh; inhibition, % at 9.51 µM;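 active = inhibition above a limit from the primary screen, the mean over all compounds plus 3 SD, cut at about 19% in these data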;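 note: 0% = median of active Fam108b wells and 100% = catalytically dead S170A mutant; inhibitors free the probe so polarization falls as inhibition rises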
Fam108b inh – inhibits mouse Fam108b in gel-based ABPP | shares compounds with Fam108B inh | recombinant Fam108b, fluorophosphonate probe | inhibition, % at 20 µM | actives 44% (n = 260); in the data active = inhibition above about 40%
The depositor's hits bear a star; · = no result given.

SMILES | LYPLA1 counter | Fam108B inh | PME-1 primary | LYPLA2 counter | RBBP9 inh | Fam108b inh conf | others
COc1cccc(NC(=O)CN(C)C(=O)CCCc2nc3ccccc3c(=O)[nH]2)c1 | 0 | · | -5 | 4 | · | ·
COC(=O)C1=C(C)N(CCCC(=O)O)C(=O)NC1c1ccccc1OS(=O)(=O)c1ccc([N+](=O)[O-])cc1 (stereo not drawn) | -2 | -3 | 0 | -9 | · | ·
CCOC(=O)/C=C1\Nc2ccccc2OC1=O | -3 | 1 | 7 | 8 | 10 | ·
O=C(CCCN1C(=O)/C(=C\c2ccco2)SC1=S)Nc1ccc(O)cc1C(=O)O | -2 | 20* | -43 | -4 | · | 12
COc1cc(OC)c2cc(C(=O)N/N=C/c3ccccc3O)[nH]c2c1 | -7 | 29* | 32* | -1 | · | 13
CCOC(=O)C1CCCN(Cc2ccc(O)c(OC)c2)C1 (stereo not drawn) | 5 | 2 | 0 | 9 | -2 | ·
Cc1ccc(CNC(=O)CCC2CCCN(C(=O)CCC(F)(F)F)C2)o1 (stereo not drawn) | 1 | 4 | -2 | -1 | -2 | ·
Oc1ccc(N=Cc2ccc(O)c(O)c2)cc1 | -3 | 36* | 47* | 14 | -3 | 1
O=S(=O)(c1ccc2nc(-c3ccco3)c(-c3ccco3)nc2c1)N1CCOCC1 | -3 | 19* | 12 | 2 | 4 | 12
Cc1ccn2cc(C34CC5CC(CC(C5)C3)C4)nc2c1 | 0 | -2 | -4 | -3 | -5 | ·
CN(C)S(=O)(=O)c1cccc(NC(=S)N/N=C/c2cc(Br)ccc2O)c1 | -16 | 29* | 38* | -15 | -4 | 3
O=[N+]([O-])c1cccc(N/N=C/c2cccc(O)c2O)c1 | -8 | 26* | 41* | -3 | -2 | 11
O=C(c1ccccc1[N+](=O)[O-])N1CCN(c2ccc(N3CCOCC3)nn2)CC1 | 1 | 1 | -7 | 8 | · | ·
COc1ccc(-c2nnc(-c3cccs3)o2)cc1OC | 1 | 1 | 0 | -1 | 3 | ·
COc1ccc(CN2C(=O)c3ccccc3C2C(=O)NC2CCCC(C)C2C)c(OC)c1 (stereo not drawn) | · | · | · | · | -2 | ·
Oc1c(Br)cc(Br)c(/C=N/n2c(-c3ccccc3)n[nH]c2=S)c1Br | 2 | 19* | 38* | 6 | · | 16
CCCCn1c(N)c(N(CC(C)C)C(=O)c2ccc(OCc3c(C)noc3C)cc2)c(=O)[nH]c1=O | 1 | 5 | -1 | 8 | · | ·
CCCCNC(=O)CN(Cc1ccco1)S(=O)(=O)c1ccc(C(C)=O)cc1 | 1 | · | -2 | 1 | · | ·
CCn1nc([N+](=O)[O-])c(C(C#N)c2nc3cc(C(F)(F)F)ccc3s2)c(Cl)c1=O (stereo not drawn) | 1 | 43* | 56* | 17 | 6 | 38* | Fam108b inh=65*
Cc1cccc(C(=O)N2CCN(CCNC(=O)C(=O)Nc3ccc(F)cc3)CC2)c1 | 0 | 2 | -3 | 1 | · | ·
O=C(O)C1Nc2ccc(Br)cc2C2C=CCC12 (stereo not drawn) | -1 | 55* | -14 | 22 | · | 35* | Fam108b inh=40*
CCOC(=O)c1sc(NC(=O)c2cccc(S(=O)(=O)N3c4ccccc4CC3C)c2)cc1C (stereo not drawn) | -18 | 43* | 33* | -3 | 1 | 21*
Oc1ccccc1C1Nc2cccc3cccc(c23)N1 | -12 | 60* | 46* | 2 | -1 | 31* | Fam108b inh=85*
O=C(COC(=O)c1c[nH]c(=O)[nH]c1=O)Nc1ccccc1Br | 0 | -4 | 0 | 1 | 8 | ·
CCOC(=O)C1CCCN(S(=O)(=O)c2ccc3c(c2)CC(C)N3C(=O)C2CC2)C1 (stereo not drawn) | 5 | 2 | 4 | -4 | · | ·
SMILES | LYPLA1 counter | Fam108B inh | PME-1 primary | LYPLA2 counter | RBBP9 inh | Fam108b inh conf | others
COc1ccccc1Oc1ccc2c(c1)C(=O)N(c1cccc3ncccc13)C2=O | · | · | · | · | 9 | ·
O=C1c2ccccc2C2=Nc3ccccc3SC(c3cccc(F)c3)C12 (stereo not drawn) | -9 | 22* | 19 | -6 | -8 | -20
CC(C)(C)N1C(=O)Cc2c1nc(N)c1c(N)nc(N3CCCCC3CO)c(C#N)c21 (stereo not drawn) | 1 | 40* | 18 | 9 | 7 | 90*
COc1ccc(S(=O)(=O)N(C)C)cc1NC(C)C(=O)Nc1cccc(C#N)c1 (stereo not drawn) | 1 | -3 | 4 | 0 | -2 | ·
CC(=O)O/N=C1\C(=O)N(Cc2ccc(C)cc2)c2ccccc21 | · | · | · | · | -31 | ·
COc1ccc(/C=C2\SC(=S)N(CC(=O)OCC(=O)Nc3cc(Cl)cc(Cl)c3)C2=O)cc1 | -5 | 27* | 2 | -3 | -6 | 78* | Fam108b inh=85*
COc1ccc(NN=C(C=NO)C(=O)c2ccc(OC)cc2)cc1 | · | · | · | · | · | · | Fam108b inh=0
CCOc1cccc(/C=N/NC(=O)c2cc(-c3cccn3C)n[nH]2)c1O | -28 | 22* | -2 | -19 | -6 | 9
CCN(Cc1ccncc1)Cc1cn[nH]c1-c1cc(OC)c(OC)c(OC)c1 | -1 | 0 | -6 | 6 | -3 | ·
O=C(O)C1=C[C@H](c2csc3ccccc23)C[C@H](OCc2ccc(CO)cc2)O1 | 4 | 32* | -3 | 5 | -5 | -5
COCC(=O)N(Cc1cc2cc(OC)ccc2[nH]c1=O)c1ccc(C)cc1 | -1 | 23* | -1 | -1 | -4 | 6
Brc1ccc(C2Nc3cccc4cccc(c34)N2)o1 | -12 | 26* | 19 | -10 | -3 | 8
Cc1cc(C(=O)CSc2ncccn2)c(C)n1-c1cccc(F)c1 | 4 | -1 | -1 | 2 | -4 | ·
COc1cc(/C=N/NC(=O)c2ccc(CSc3nc4ccccc4[nH]3)cc2)ccc1O | -31 | 24* | -32 | -27 | -15 | 2
CC(C)CN(Cc1cc(=O)oc2cc(-c3ccccc3)c(O)cc12)CC(C)C | -25 | 42* | -2 | -33 | -13 | 19*
Brc1cccc(C2Nc3cccc4cccc(c34)N2)c1 | -1 | 22* | 17 | 6 | · | 0
COc1cc(OC)cc(-c2nnc(Nc3nc4c(F)cccc4s3)o2)c1 | 3 | 19* | 61* | 2 | 7 | 13
O=[N+]([O-])c1ccccc1/C=C/C=N/Nc1ccc(S(=O)(=O)Nc2ccc(Cl)cc2)cc1[N+](=O)[O-] | -10 | 60* | 40* | 12 | 4 | 12
NC(=O)c1ccc(NC(=O)COC(=O)CCCN2C(=O)c3cccc4cccc(c34)C2=O)cc1 | 0 | 2 | 1 | 2 | -2 | ·
N#Cc1c(N2CCCC2)nc(N)c2c(N)nc(N3CCCC3)cc12 | 7 | 58* | 21 | 14 | -10 | 126* | Fam108b inh=0
